Results of several laboratories.
Protocols differ between the studies behind these lines.
Organism: Aspergillus niger
Read-out: microbial growth

| Compound | method | strain | tested at | quantity | result |
| --- | --- | --- | --- | --- | --- |
| Cc1ccc(C)n1-c1ccc(-c2nnc(-c3ccc(O)cc3)[nH]2)cc1 | broth dilution | ATCC6275 | – | MIC | 31.2 µg/mL |
| CC1=NN(CNC(=O)c2ccccn2)C(=O)C1=NNn1c(-c2ccccc2)nc2ccccc2c1=O | broth dilution | – | – | MIC | 104 µM |
| Oc1ccc(Br)cc1-c1nc2ccccc2[nH]1 | – | ATCC16404 | – | MIC | 512 µg/mL |
| O=C(O)c1cn(C2CC2)c2cc(N3CCNCC3)c(F)cc2c1=O | broth dilution | – | – | MIC | 25.5 µM |
| Cc1cc(=O)[nH]n1C(=O)c1ccc(-n2c(C)ccc2C)cc1 | broth dilution | ATCC6275 | – | MIC | 250 µg/mL |
| Clc1ccccc1C(c1ccccc1)(c1ccccc1)n1ccnc1 | disc diffusion | – | 100 µg/mL | inhibition zone | 18 mm |
| CC1=NN(CNC(=O)c2ccccc2)C(=O)C1=NNn1c(-c2ccccc2)nc2ccccc2c1=O | broth dilution | – | – | MIC | 104 µM |
| Cc1ccc(C)n1-c1ccc(-c2nnc(S)s2)cc1 | broth dilution | ATCC6275 | – | MIC | 125 µg/mL |
| CSc1ccc(-c2nc3ccc(C)cc3[nH]2)cc1 | – | ATCC16404 | – | MIC | 64 µg/mL |
| O=C1NN=C(N=Cc2ccccc2)C1=NNn1c(-c2ccccc2)nc2ccccc2c1=O | broth dilution | – | – | MIC | 57.1 µM |
| Cc1ccc2nc(-c3cc(Br)ccc3O)[nH]c2c1 | – | ATCC16404 | – | MIC | 256 µg/mL |
| O=C1NN=C(N=Cc2ccc(O)cc2O)C1=NNn1c(-c2ccccc2)nc2ccccc2c1=O | broth dilution | – | – | MIC | 107 µM |
| Cc1ccc(C)n1-c1ccc(-c2n[nH]c(=S)[nH]2)cc1 | broth dilution | ATCC6275 | – | MIC | > 500 µg/mL |
| Cc1ccc2nc(-c3ccc(Cl)c(Cl)c3)[nH]c2c1 | – | ATCC16404 | – | MIC | 32 µg/mL |
| Clc1ccccc1C(c1ccccc1)(c1ccccc1)n1ccnc1 | disc diffusion | – | 20000 µg/mL | inhibition zone | 25 mm |
| Cc1ccc2nc(-c3ccco3)n(Cc3ccccc3)c2c1 | – | ATCC16404 | – | MIC | 512 µg/mL |
| Cc1ccc(C)n1-c1ccc(-c2nnc(-c3ccc(Br)cc3)[nH]2)cc1 | broth dilution | ATCC6275 | – | MIC | 4 µg/mL |
